These results are taken from paper PMC8649585 (Neoplasia (New York, N.Y.), 2021).

Read-outs that look alike come from different tables or passages of the source.

Experiment [1] has as its system J82 cells. The experiment in a line: Cell proliferation assay. The format is cell-based.
Experiment [2] has as its system HEP3B cells. In words: Cell proliferation assay. The format is cell-based, human. As to conditions: 72 h. The procedure, abridged: (§1)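 Seeding was 5 × 10^3 cells per well in 96-well plates: HEP3B in DMEM, HUH7 and HEPG2 in RPMI1640, all with 10% FBS at 37 °C under 5% CO2. Cells received 10 doses of test compound in 3-fold serial dilution for 72 h. Viability was read by CellTiter-Glo luminescence.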

The subject of experiment [3] is MDA-MB-453 cells. In words: Cell proliferation assay. It is filed as cell-based. The procedure, abridged:
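MDA-MB-453 cells (DMEM, 10% FBS, 37 °C, 5% CO2) were plated at 5 × 10^3 per well in 96-well plates. Test compound was added at 10 doses in 3-fold serial dilution for 72 h. Viability was read by CellTiter-Glo luminescence, and GI50 was derived from the dose-response curves.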

In experiment [4] the test system is HUH7 cells. In words: Cell proliferation assay. The format is cell-based, human. The procedure, abridged:
as §1

For experiment [5], the system named is HEPG2 cells. In words: Cell proliferation assay. It is filed as cell-based, human. The settings on record: FGFR4 overexpression, HCC. The procedure, abridged: as §1
Experiment [6] concerns KMS-11 cells. In words: Cell proliferation assay. The format is cell-based.
In experiment [7] the test system is AN3-CA cells. In words: Cell proliferation assay. The format is cell-based. As to conditions: 72 h.
Experiment [8] relates to HEP3B cells. In words: Cell cycle analysis. The format is cell-based, human. The settings on record: 18 h. The procedure, abridged:
(§2)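 Cells seeded at 1 × 10^5 on 60 mm plates and exposed to test compound for 18 h. They were then fixed in 70% ethanol and resuspended in PBS containing 50 μg/mL propidium iodide. DNA content was measured by flow cytometry to give the cell cycle phase distribution.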

Experiment [9] has as its system HUH7 cells. The experiment in a line: Invasion assay. As to conditions: low concentrations. The format is cell-based, human. The procedure, abridged: (§3)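 Cells (HUH7 in RPMI1640, HEP3B in DMEM) were serum-starved for 12 h. They were then seeded at 5.0 × 10^4 cells per chamber into 8 μm ECMatrix-coated transwell chambers (QCM collagen invasion kit). Test compound was added and chambers were incubated at 37 °C under 5% CO2. Invaded cells were stained with 0.005% crystal violet in PBS.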

For experiment [10], the target named is FGFR2 N549H (Homo sapiens, UniProt P21802, N549H). In words: Radiometric biochemical kinase assay. As to conditions: ATP 10 µM.
Experiment [11] relates to phosphorylation of FGFR and downstream molecules (PLCγ, FRS2α, AKT, ERK1/2) in HEP3B cells. In words: Western blot of FGFR signaling. It is filed as cell-based, human. As to conditions: dose-dependent. The procedure, abridged: (§4)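 After SDS-PAGE, proteins were transferred to nitrocellulose and blocked in 5% milk in TBS-T. Rabbit antibodies (FGFR4, pFGFR, pERK, pFRS2α, pPLCγ, β-actin) were applied overnight at 4 °C, then secondary for 1 h. Detection was by ECL with densitometry.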

In experiment [12] the test system is HUH7 cells. In words: Apoptosis assay. The format is cell-based, human. The settings on record: 24 h. The procedure, abridged: (§5)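 Cells (1 × 10^5) were treated with test compound for 24 h, then harvested and stained with Alexa Fluor 488 annexin V and propidium iodide per kit instructions, and analysed by flow cytometry. Culture: HEP3B and SK-HEP1 in DMEM, HUH7 in RPMI1640, each with 10% FBS and antibiotic-antimycotic, at 37 °C under 5% CO2.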

For experiment [13], the system named is SK-HEP1 cells. In words: Soft agar anchorage-independent growth assay. The format is cell-based. As to conditions: 5 µM, 3 weeks. The procedure, abridged: (§6)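 The base layer was 0.5% agar in DMEM in 6-well plates. Cells were suspended in 2× DMEM with 0.7% agar (0.35% agar per legend) at 5 × 10^3 cells per well and overlaid with medium containing test compound. Plates were incubated for 3 weeks at 37 °C under 5% CO2. Colonies were stained with iodonitrotetrazolium chloride in PBS and imaged.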

Experiment [14] deals with FGFR1 WT (Homo sapiens, UniProt P11362). The experiment in a line: Radiometric biochemical kinase assay. The settings on record: ATP 10 µM.
Experiment [15] addresses FGFR1 V561M (Homo sapiens, UniProt P11362, V561M). In words: Radiometric biochemical kinase assay. The settings on record: ATP 10 µM.
The subject of experiment [16] is HUH7 cells. The experiment in a line: Scratch wound healing migration assay. It is filed as cell-based, human. The settings on record: GNF-7 0.01 or 0.05 μM, SIJ1263 0.002 or 0.005 μM, PD173074 0.1 μM, 36 h.
The test system of experiment [17] is HEP3B cells. The experiment in a line: Soft agar anchorage-independent growth assay. The settings on record: GNF-7 0.1 or 0.5 µM, SIJ1263 0.01 or 0.05 µM, 3 weeks. The format is cell-based, human. The procedure, abridged:
as §6

In experiment [18] the test system is HEP3B cells. The experiment in a line: Scratch wound healing migration assay. The settings on record: GNF-7 0.01 or 0.05 μM, SIJ1263 0.002 or 0.005 μM, PD173074 0.1 μM. The format is cell-based, human.
The subject of experiment [19] is phosphorylation of FGFR and downstream molecules (PLCγ, FRS2α, AKT, ERK1/2) in HUH7 cells. The experiment in a line: Western blot of FGFR signaling. The format is cell-based, human. As to conditions: dose-dependent. The procedure, abridged: as §4
For orientation: In western blotting, separated proteins are transferred to a membrane and probed.

For experiment [20], the system named is SK-HEP1 cells. In words: Cell cycle analysis. It is filed as cell-based. As to conditions: 18 h.
The subject of experiment [21] is HUH7 cells. In words: Cell cycle analysis. It is filed as cell-based, human. As to conditions: 18 h. The procedure, abridged:
as §2

Experiment [22] relates to HUH7 cells. The experiment in a line: Soft agar anchorage-independent growth assay. It is filed as cell-based, human. As to conditions: GNF-7 0.1 or 0.5 µM, SIJ1263 0.01 or 0.05 µM, 3 weeks. The procedure, abridged:
as §6

Experiment [23] relates to HEP3B cells. In words: Apoptosis assay. The format is cell-based, human. The settings on record: 24 h. The procedure, abridged: as §5
Experiment [24] addresses FGFR4 WT (Homo sapiens, UniProt P22455). The experiment in a line: Radiometric biochemical kinase assay.
Experiment [25] addresses FGFR2 WT (Homo sapiens, UniProt P21802). In words: Radiometric biochemical kinase assay. As to conditions: ATP 10 µM.
The subject of experiment [26] is SK-HEP1 cells. The experiment in a line: Apoptosis assay. As to conditions: 24 h. It is filed as cell-based. The procedure, abridged: as §5
The subject of experiment [27] is HEP3B cells. The experiment in a line: Invasion assay. It is filed as cell-based, human. As to conditions: low concentrations. The procedure, abridged:
as §3

Sequence of FGFR4 WT (P22455 22-802): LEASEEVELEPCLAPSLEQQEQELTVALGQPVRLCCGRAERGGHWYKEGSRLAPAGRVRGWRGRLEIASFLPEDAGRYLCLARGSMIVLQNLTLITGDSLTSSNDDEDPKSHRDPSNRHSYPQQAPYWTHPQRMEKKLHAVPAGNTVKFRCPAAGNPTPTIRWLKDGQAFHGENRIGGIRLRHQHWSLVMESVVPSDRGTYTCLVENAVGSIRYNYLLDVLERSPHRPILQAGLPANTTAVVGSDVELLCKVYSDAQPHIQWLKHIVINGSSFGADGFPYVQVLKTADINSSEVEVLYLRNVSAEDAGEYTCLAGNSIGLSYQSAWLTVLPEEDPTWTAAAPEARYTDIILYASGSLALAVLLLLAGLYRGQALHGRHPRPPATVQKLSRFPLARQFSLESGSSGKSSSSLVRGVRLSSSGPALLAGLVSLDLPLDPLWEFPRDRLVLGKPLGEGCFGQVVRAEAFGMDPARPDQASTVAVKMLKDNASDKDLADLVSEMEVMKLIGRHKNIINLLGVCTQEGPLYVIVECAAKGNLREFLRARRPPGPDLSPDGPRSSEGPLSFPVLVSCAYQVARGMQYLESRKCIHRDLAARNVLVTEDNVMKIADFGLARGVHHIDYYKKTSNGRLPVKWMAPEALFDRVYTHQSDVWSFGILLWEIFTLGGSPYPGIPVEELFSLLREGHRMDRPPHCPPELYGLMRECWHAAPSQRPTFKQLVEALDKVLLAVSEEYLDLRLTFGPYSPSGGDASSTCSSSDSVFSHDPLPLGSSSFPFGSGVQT
Sequence of FGFR1 WT (P11362 22-822): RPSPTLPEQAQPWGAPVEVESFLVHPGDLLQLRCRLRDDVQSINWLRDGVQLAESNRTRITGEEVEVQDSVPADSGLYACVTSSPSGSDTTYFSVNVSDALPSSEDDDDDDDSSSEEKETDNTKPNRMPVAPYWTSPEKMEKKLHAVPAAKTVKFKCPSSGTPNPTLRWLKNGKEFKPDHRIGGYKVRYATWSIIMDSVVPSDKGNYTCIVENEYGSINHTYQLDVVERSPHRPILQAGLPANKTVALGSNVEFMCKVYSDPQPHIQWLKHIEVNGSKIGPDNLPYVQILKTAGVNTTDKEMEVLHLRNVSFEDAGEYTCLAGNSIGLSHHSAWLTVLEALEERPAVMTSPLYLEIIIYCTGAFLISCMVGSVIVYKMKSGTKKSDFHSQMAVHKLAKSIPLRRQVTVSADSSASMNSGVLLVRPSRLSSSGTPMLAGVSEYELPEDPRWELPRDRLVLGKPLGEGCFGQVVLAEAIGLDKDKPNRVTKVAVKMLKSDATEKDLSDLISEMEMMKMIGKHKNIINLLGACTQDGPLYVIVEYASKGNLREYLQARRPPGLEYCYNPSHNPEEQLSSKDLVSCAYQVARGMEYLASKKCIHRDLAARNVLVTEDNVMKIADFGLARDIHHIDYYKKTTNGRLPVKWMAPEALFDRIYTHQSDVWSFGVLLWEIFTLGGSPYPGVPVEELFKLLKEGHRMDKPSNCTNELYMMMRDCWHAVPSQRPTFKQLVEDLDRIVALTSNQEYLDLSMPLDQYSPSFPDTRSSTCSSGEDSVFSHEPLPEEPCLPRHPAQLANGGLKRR
Sequence of FGFR1 V561M (P11362 22-822 V561M): as the sequence (P11362 22-822) above, with V540M counted along it
Sequence of FGFR2 N549H (P21802 22-821 N549H): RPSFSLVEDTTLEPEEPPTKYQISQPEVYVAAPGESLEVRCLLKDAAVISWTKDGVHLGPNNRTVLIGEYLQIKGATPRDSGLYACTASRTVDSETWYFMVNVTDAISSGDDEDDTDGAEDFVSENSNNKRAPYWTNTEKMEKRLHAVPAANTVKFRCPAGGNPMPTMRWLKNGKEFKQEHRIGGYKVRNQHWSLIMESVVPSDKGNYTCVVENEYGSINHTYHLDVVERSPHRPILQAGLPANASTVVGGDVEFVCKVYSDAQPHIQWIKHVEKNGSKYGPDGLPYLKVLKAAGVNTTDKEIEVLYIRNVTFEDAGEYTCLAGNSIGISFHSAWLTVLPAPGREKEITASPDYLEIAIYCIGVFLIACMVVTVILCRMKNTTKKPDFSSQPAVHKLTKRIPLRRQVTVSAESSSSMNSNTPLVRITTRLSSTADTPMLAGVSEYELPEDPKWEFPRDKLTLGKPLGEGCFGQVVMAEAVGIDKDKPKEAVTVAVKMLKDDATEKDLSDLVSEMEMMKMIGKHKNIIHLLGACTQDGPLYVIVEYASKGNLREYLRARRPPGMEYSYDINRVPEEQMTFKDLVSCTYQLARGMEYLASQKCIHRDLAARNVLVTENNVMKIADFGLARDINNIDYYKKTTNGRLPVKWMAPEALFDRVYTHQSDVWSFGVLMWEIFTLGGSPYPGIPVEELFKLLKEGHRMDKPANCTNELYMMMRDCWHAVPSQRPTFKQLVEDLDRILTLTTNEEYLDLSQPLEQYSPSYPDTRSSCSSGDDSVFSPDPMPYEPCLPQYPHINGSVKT
Sequence of FGFR2 WT (P21802 22-821): as the sequence (P21802 22-821 N549H) above, with H528N counted along it

By GI50 is commonly meant the concentration that inhibits growth by half. Higher therefore signals less potent growth inhibition. For `CCN1CCN(c2ccc(Nc3cc(N(C)C(=O)Nc4c(Cl)c(OC)cc(OC)c4Cl)ncn3)cc2)CC1` [BGJ398, 3-(2,6-dichloro-3,5-dimethoxy-phenyl)-1-{6-[4-(4-ethyl-piperazin-1-yl)-phenylamino]-pyrimidin-4-yl}-1-methyl-urea], the GI50 in experiment [1] (Homo sapiens, J82, 72 h) amounted to 2840 ± 1570 nM; in [2] (Homo sapiens, Hep3B) it was 1370 ± 140 nM; in [3] (Homo sapiens, MDA-MB-453, 72 h), 2640 ± 280 nM; in experiment [4] (Homo sapiens, Huh-7, 72 h), 157 ± 120 nM; in experiment [5] (Homo sapiens, HepG2, 72 h), 5370 ± 1100 nM; in experiment [6] (Homo sapiens, KMS-11, 72 h), 143 ± 100 nM. This compound also showed a 50% growth inhibitory concentration (GI50) in [7] (Homo sapiens) of 57 ± 10 nM.

Turning to `C=CC(=O)Nc1cccc(C)c1Nc1ncc2cc(-c3c(Cl)c(OC)cc(OC)c3Cl)ccc2n1` [BLU9931], the GI50 in [1] (Homo sapiens, J82, 72 h) worked out at 5870 ± 580 nM; in experiment [2] (Homo sapiens, Hep3B) it was 4220 ± 1030 nM; in experiment [3] (Homo sapiens, MDA-MB-453, 72 h), 2150 ± 380 nM; in [4] (Homo sapiens, Huh-7, 72 h) it was 715 ± 100 nM; in experiment [6] (Homo sapiens, KMS-11, 72 h) it was 541 ± 10 nM; in experiment [7] (Homo sapiens), 9200 ± 450 nM.

In general, IC50 refers to the concentration needed to halve the response being measured. As to `Cc1ccc(Nc2ncc3c(n2)N(C)C(=O)N(c2cc(NC(=O)c4cccc(C(F)(F)F)c4)ccc2C)C3)cn1` [GNF-7], the cell cycle distribution entry in [8] and in experiment [21] was “induce G0/G1 phase cell cycle arrest with decrease in the S phase” each time. For the same compound, the effect on invasion result in experiment [9] and in experiment [27] was “remarkably attenuate invasion” in each case. The IC50 came to 7 nM in experiment [10]; 11 nM in experiment [14]; 7540 nM in experiment [15]; 4 nM in experiment [24] (FGFR4 WT, radiometric, ATP 10 µM); 4.17 nM in experiment [24] (read-out: IC50 against FGFR4, wtFGFR4); 20 nM in [25]. Moreover, the “phosphorylation of FGFR and downstream signaling molecules” value in experiment [11] and in [19] was “inhibiting significantly phosphorylation” each time. Further, the apoptosis induction entry in [12] was “inducing apoptosis”; in [23], “inducing apoptosis”; in [26], “little effects”. Besides, the “block of colony formation” value in experiment [13] came to 11%. For the same compound, the concentration for 50% growth inhibition (GI50) is 50 ± 10 nM in experiment [1] (J82, FGFR3 K652E, urinary bladder, 72 h); 373 ± 150 nM in [2] (HEP3B, FGFR4 overexpression, HCC); 443 ± 70 nM in [3] (MDA-MB-453, FGFR4 overexpression, breast cancer, 72 h); 60 ± 10 nM in [4] (HUH7, FGFR4 overexpression, HCC, 72 h); 366 ± 70 nM in experiment [5] (72 h); 15 nM in [6] (KMS-11, FGFR3 Y373C, myeloma, 72 h). Halving of growth in experiment [7] (FGFR2 N549K/K310R, endometrium) (GI50) required 17 nM. Further, the “wound healing (migration)” value in experiment [16] and in experiment [18] was “substantially reduced” each time. Besides, the suppression of colony-formation entry in experiment [17] and in [22] was “almost completely” in each case. Also, the “induction of G0/G1 phase cell cycle arrest” value in experiment [20] is “little effects”.

On to `CCN(CC)CCCCNc1ncc2cc(-c3cc(OC)cc(OC)c3)c(NC(=O)NC(C)(C)C)nc2n1` [PD173074], for which the effect on invasion result in experiment [9] and in experiment [27] was “little effect on invasion capability” throughout. In addition, the GI50 is 975 ± 450 nM in [1] (Homo sapiens, J82, 72 h); 2500 ± 490 nM in experiment [2] (Homo sapiens, Hep3B); greater than 10000 nM in [3] (Homo sapiens, MDA-MB-453, 72 h); 598 ± 240 nM in experiment [4] (Homo sapiens, Huh-7, 72 h); 13400 ± 3600 nM in experiment [5] (72 h); greater than 10000 nM in experiment [5] (Homo sapiens, HepG2, 72 h). Moreover, the GI50 in experiment [6] (Homo sapiens, KMS-11, 72 h) turned out to be 64 ± 20 nM; in [7] (Homo sapiens) it was 973 ± 2550 nM. The “wound healing (migration)” value in experiment [16] and in experiment [18] was “moderately reduced the wound healing” throughout. Further, it took 97 nM to reach half-maximal inhibition in experiment [24] (IC50).

`CNC(=O)c1cc(Oc2ccc(NC(=O)Nc3ccc(Cl)c(C(F)(F)F)c3)cc2)ccn1` [sorafenib]: the GI50 stood at 5420 ± 1120 nM in experiment [2] (Homo sapiens, Hep3B); 9590 ± 2060 nM in [4] (Homo sapiens, Huh-7, 72 h); 8560 ± 1450 nM in experiment [5] (Homo sapiens, HepG2, 72 h).
